Experiment [1] addresses T1, Androgen receptor (Homo sapiens, UniProt P10275).
T1 sequence (P10275 whole entry): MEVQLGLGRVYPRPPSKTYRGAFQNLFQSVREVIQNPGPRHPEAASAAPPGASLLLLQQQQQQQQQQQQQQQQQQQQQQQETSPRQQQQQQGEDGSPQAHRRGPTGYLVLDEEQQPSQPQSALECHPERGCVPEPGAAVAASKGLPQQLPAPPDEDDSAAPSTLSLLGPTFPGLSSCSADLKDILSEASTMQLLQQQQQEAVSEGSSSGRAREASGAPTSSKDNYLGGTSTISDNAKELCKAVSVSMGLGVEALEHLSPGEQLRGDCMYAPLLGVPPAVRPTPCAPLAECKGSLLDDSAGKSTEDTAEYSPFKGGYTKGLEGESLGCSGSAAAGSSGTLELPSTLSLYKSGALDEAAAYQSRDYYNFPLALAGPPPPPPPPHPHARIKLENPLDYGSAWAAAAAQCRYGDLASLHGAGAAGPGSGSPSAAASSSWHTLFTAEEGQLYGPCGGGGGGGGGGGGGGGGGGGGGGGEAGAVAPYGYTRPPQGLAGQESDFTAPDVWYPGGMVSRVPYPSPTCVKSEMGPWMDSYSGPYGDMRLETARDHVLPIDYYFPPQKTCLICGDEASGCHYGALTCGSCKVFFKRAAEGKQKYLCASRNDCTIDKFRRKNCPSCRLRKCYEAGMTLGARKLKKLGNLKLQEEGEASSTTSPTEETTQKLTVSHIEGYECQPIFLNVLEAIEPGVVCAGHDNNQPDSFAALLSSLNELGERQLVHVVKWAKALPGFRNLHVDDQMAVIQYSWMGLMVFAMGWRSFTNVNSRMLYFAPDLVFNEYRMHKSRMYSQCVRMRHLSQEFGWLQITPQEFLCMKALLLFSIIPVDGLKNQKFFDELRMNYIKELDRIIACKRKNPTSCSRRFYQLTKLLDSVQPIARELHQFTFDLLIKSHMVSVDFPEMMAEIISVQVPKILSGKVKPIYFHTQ
The experiment in a line: Binding affinity to androgen receptor by fluorescence polarization assay. The gist of the method: (§1)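 Fluorescence polarization competition of test compound against a fluorescently labelled ligand for binding to full-length receptor or its ligand-binding domain.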
(In general: Fluorescence polarisation rises when a labelled molecule tumbles more slowly, as on binding a larger partner.)

Experiment [2] can be described thus: Selectivity ratio of Ki of GRapha to Ki of progesterone receptor.
The target in experiment [3] is T2, Progesterone receptor (Homo sapiens, UniProt P06401).
T2 sequence (P06401 whole entry): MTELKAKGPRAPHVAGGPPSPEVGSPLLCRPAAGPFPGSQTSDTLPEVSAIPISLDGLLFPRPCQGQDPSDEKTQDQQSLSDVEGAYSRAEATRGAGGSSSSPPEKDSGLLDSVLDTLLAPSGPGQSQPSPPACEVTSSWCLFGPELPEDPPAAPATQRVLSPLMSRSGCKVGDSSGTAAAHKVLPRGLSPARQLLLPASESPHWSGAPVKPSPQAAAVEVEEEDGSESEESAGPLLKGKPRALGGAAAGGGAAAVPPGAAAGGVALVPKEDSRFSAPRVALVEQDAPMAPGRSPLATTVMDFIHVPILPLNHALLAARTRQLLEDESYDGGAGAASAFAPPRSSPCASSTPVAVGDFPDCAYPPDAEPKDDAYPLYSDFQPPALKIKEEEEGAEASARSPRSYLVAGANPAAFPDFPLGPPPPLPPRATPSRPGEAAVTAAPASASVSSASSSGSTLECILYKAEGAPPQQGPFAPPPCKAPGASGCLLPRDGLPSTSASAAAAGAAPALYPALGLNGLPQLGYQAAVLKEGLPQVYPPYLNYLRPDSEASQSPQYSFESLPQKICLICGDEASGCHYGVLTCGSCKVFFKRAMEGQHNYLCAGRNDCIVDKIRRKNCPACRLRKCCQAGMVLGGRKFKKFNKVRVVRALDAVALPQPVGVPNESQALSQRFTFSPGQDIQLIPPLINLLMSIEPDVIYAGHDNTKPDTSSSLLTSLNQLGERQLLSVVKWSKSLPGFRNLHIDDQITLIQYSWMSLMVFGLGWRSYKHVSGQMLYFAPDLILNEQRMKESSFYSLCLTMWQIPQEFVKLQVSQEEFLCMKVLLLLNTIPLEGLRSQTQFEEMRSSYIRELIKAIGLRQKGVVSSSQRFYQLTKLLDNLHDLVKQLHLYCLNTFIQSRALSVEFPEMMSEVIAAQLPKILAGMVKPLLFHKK
The experiment in a line: Binding affinity to progesterone receptor by fluorescence polarization assay. In outline:
as §1

Experiment [4] addresses T3, Glucocorticoid receptor (Homo sapiens) (UniProt P04150).
T3 sequence (whole entry): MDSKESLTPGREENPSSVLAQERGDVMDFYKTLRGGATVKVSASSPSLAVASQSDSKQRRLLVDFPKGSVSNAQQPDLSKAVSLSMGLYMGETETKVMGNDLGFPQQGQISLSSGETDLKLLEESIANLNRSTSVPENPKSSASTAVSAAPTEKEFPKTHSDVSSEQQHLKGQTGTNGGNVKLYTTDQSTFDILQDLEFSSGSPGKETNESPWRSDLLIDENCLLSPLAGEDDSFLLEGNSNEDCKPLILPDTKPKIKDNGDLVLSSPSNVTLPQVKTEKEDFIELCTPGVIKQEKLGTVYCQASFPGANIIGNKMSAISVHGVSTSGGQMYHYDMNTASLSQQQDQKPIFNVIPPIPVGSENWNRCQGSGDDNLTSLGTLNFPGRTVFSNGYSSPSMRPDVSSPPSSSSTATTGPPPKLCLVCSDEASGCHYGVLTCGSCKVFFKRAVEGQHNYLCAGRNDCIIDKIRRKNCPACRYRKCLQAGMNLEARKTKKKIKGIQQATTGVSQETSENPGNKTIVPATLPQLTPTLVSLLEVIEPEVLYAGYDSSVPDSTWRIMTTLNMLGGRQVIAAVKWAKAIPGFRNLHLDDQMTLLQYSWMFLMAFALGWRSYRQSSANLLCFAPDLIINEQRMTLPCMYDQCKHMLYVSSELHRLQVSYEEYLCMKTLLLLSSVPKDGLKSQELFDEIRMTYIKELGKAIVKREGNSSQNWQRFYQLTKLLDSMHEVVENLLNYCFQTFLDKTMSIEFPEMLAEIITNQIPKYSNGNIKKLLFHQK
The experiment in a line: Transactivation activity at glucocorticoid receptor in human 13D3/Huh7 cells assessed as induction of tyrosine aminotransferase activity after 24 hrs relative to Dexamethasone. Format: cell-based. The settings on record: Huh-7. The gist of the method: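 Human 13D3/Huh7 hepatoma cells, 20 K/well, were incubated overnight at 37 °C/5% CO2. They were then treated overnight with compounds in assay medium containing 20 μM forskolin. The reaction was stopped with KOH and A340 read. Results are % activation, with EC50 derived.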

Turning to `CC(C)(C(=O)Nc1nncs1)[C@H]1c2ccccc2Oc2cc(O)ccc21`, the Ki in experiment [1] is 696 nM; in experiment [3], 53 nM. The Ratio Ki in experiment [2] was determined as 66. Besides, the Efficacy in experiment [4] worked out at 45%.

Turning to `CC(C)(C(=O)Nc1nccs1)[C@H]1c2ccccc2Oc2cc(O)ccc21`, the Ki was determined as 2340 nM in experiment [1] and 22 nM in experiment [3]. The Ratio Ki in experiment [2] worked out at 73. The Efficacy in experiment [4] came to 39%.

On to `CC(C)(C(=O)Nc1nccs1)[C@@H](c1ccccc1)c1ccc(O)c(F)c1`, for which the results for the Ki in experiment [1] and in experiment [3] were 1030 nM and 53 nM, respectively. Further, the Ratio Ki in experiment [2] came to 66. Besides, the Efficacy in experiment [4] was 48%.

Regarding `CC(C)(C(=O)Nc1nccs1)[C@@H](c1ccccc1)c1ccc(O)cc1`, the Ki in experiment [1] is 1060 nM; in experiment [3], 273 nM. Also, the Ratio Ki in experiment [2] was found to be 227. In experiment [4], the Efficacy amounted to 21%.

As to `CC(C)(C(=O)Nc1nccs1)[C@@H](c1ccccc1)c1ccc(O)c(Br)c1`, the Ki in experiment [1] turned out to be 370 nM; in experiment [3] it was 31 nM. Moreover, the Ratio Ki in experiment [2] was found to be 66. Also, the Efficacy in experiment [4] was 29%.

Broadly, the Ki is the equilibrium dissociation constant of an inhibitor or competing ligand from its target. Lower therefore signals higher affinity.
